Starred links: 1 amine or outer side, 2 acyl side, 3 side chain; linkers in the order of their positions; H or OH if unused. Non-standard residues stand in square brackets, D forms with d. Residues, ends and D or L forms follow the SMILES beside them. *: point of attachment. NOTA(2S-Bn(4-NHCS)) = O=C(O)CN1CCN(CC(=O)O)C[C@H](Cc2ccc(NC(=S)*)cc2)N(CC(=O)O)CC1; NH(CH2CH2O)4CH2CO = O=C(COCCOCCOCCOCCN[*:1])[*:2]; Acryloyl(3-(3-pyridyl),E) = O=C(/C=C/c1cccnc1)*; X1 = O=C(Cc1ccc(N[*:1])cc1)[*:2]; Aad = N[C@@H](CCCC(=O)O)C(=O)O; NH(2-Me-phenyl) = Cc1ccccc1N*; Ac6c = NC1(C(=O)O)CCCCC1; CO = O=C([*:1])[*:2]
What was measured:
[1] = tested on: A375 xenografts; assay: Micro-PET imaging, VLA-4-negative A375 xenografts; format: in vivo, mouse; conditions: BALB/c nude mice, 0.5 h, 1 h, 2 h p.i., 5.5–7.4 MBq
How it was run: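 Female BALB/c nude mice carried subcutaneous right-shoulder A375 (VLA-4-negative) grafts of one million cells in PBS. ⁶⁸Ga-labeled test compound was injected intravenously at 5.5–7.4 MBq (100–200 pmol). Static small-animal PET was acquired under 2% isoflurane anesthesia at 0.5, 1 and 2 h p.i.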

[2] = tested on: B16F10 xenografts; assay: Micro-PET imaging, B16F10 xenografts; format: in vivo, mouse; conditions: co-injection of 100 μg unlabeled LLP2A-PEG4; 4 mice per group
How it was run: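 Female C57BL/6 mice bore subcutaneous right-shoulder B16F10 grafts (one million cells). They received intravenous Al¹⁸F- or ⁶⁸Ga-labeled test compound, 5.5–7.4 MBq (100–200 pmol), co-injected with 100 μg unlabeled peptide. Static small-animal PET was acquired under 2% isoflurane at 0.5, 1, 2 h p.i. (plus 4 h for ¹⁸F).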

[3] = tested on: mice bearing B16F10 xenografts; assay: Ex vivo biodistribution; format: in vivo, mouse; conditions: n = 5; for liver uptake: i.v. 5.5–7.4 MBq (100–200 pmol)
How it was run: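 Female C57BL/6 mice (four weeks old) carried subcutaneous right-shoulder B16F10 grafts (one million cells in PBS). Radiolabeled test compound was injected intravenously at 5.5–7.4 MBq (100–200 pmol), with or without 100 μg unlabeled peptide. Mice were sacrificed at 0.5, 1, 2 h p.i. (4 h for the ¹⁸F tracer). Organs and tumor were weighed and gamma-counted, expressed as %ID/g, n = 5.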

[4] = tested on: B16F10 cells; assay: Cell uptake and internalization; format: cell-based, mouse; conditions: co-incubation with 10 μg unlabeled LLP2A-PEG4 per well, n = 3
How it was run: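 Radiotracer uptake in B16F10 cells, grown in DMEM with 10% FBS at 37°C, 5% CO2, seeded at 200,000 cells/well 24 h before. Cells were rinsed with HBSS, then given DMEM with 0.1% BSA and 1 mM Mn²⁺ plus ~74 kBq/well Al¹⁸F- or ⁶⁸Ga-labeled test compound, with or without 10 μg/well unlabeled peptide. Sampling was at 0.5, 1, 2 h (⁶⁸Ga) or up to 4 h (¹⁸F). Cells were PBS-washed and gamma-counted.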

Structure (SMILES): Cc1ccccc1NC(=O)Nc1ccc(CC(=O)N[C@@H](CCCCNC(=O)/C=C/c2cccnc2)C(=O)N[C@@H](CCCC(=O)O)C(=O)NC2(C(=O)NCCOCCOCCOCCOCC(=O)N[C@@H](CCCCNC(=S)Nc3ccc(C[C@H]4CN(CC(=O)O)CCN(CC(=O)O)CCN4CC(=O)O)cc3)C(N)=O)CCCCC2)cc1 [^68Ga-NOTA-PEG4-LLP2A, metal not drawn] ({NH(2-Me-phenyl)-CO}-[X1]K(Acryloyl(3-(3-pyridyl),E))[Aad][Ac6c][NH(CH2CH2O)4CH2CO]K(NOTA(2S-Bn(4-NHCS)))-NH2)
- accumulation in VLA-4-negative A375 xenografts (PET) [1]: did not show specific accumulation
- activity accumulation in B16F10 xenografts with blocking agent (PET) [2]: significantly reduced
- bone uptake ([3]; 0.5 h p.i., B16F10 tumor mice): 5.75 ± 2.04 %ID/g
- tumor uptake ([3]; 0.5 h p.i.): 6.77 ± 1.77 %ID/g
- liver uptake ([3]; 1 h p.i., B16F10 tumor mice): 15.3 ± 1.7 %ID/g
- tumor-to-blood ratio ([3]; 1 h p.i.): 3.3 ± 0.5
- colon uptake ([3]; 2 h p.i., B16F10 tumor mice): 2.1 ± 0.2 %ID/g
- kidney uptake ([3]; 2 h p.i., B16F10 tumor mice): 4.5 ± 0.3 %ID/g
- liver uptake ([3]; 2 h p.i., B16F10 tumor mice): 8.0 ± 0.8 %ID/g
- tumor-to-blood ratio ([3]; 2 h p.i.): 7.3 ± 0.6
- reduction of cell uptake by blocking dose [4]: 79.2%

Structure (SMILES): Cc1ccccc1NC(=O)Nc1ccc(CC(=O)N[C@@H](CCCCNC(=O)/C=C/c2cccnc2)C(=O)N[C@@H](CCCC(=O)O)C(=O)NC2(C(=O)NCCOCCOCCOCCOCC(=O)N[C@@H](CCCCNC(=S)Nc3ccc(C[C@H]4CN(CC(=O)O)CCN(CC(=O)O)CCN4CC(=O)O)cc3)C(N)=O)CCCCC2)cc1 [Al^18F-NOTA-PEG4-LLP2A] ({NH(2-Me-phenyl)-CO}-[X1]K(Acryloyl(3-(3-pyridyl),E))[Aad][Ac6c][NH(CH2CH2O)4CH2CO]K(NOTA(2S-Bn(4-NHCS)))-NH2)
- activity accumulation in B16F10 xenografts with blocking agent (PET) [2]: significantly reduced
- reduction of cell uptake by blocking dose [4]: 61.7%

Reference: publication PMC7067668 (Journal of biological inorganic chemistry : JBIC : a …, 2019)
